# Screening results: PubChem BioAssay, several laboratories
# L major viab: inhibitors of Leishmania major promastigote growth | inhibition, % at 10 µM | Leishmania major promastigotes, resazurin fluorescence viability | 9% of 200,000 active; in the data active = inhibition above about 50%;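 note: promastigotes grown with compound for 44 hours at 28 °C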
# TNAP act hiacc: activators of human TNAP at high phosphate acceptor concentration. P05186. purified TNAP, CDP-star luminescence, 1 M DEA, 30 min; active compounds read high; 0 = EDTA background, 1 = DMSO-only activity. activation factor at 20 µM. 200,000 tested, under 10 active. AID 1136;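 active = activation factor at least 2 at 20 µM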
# Target sequence (P05186 whole entry, looked up): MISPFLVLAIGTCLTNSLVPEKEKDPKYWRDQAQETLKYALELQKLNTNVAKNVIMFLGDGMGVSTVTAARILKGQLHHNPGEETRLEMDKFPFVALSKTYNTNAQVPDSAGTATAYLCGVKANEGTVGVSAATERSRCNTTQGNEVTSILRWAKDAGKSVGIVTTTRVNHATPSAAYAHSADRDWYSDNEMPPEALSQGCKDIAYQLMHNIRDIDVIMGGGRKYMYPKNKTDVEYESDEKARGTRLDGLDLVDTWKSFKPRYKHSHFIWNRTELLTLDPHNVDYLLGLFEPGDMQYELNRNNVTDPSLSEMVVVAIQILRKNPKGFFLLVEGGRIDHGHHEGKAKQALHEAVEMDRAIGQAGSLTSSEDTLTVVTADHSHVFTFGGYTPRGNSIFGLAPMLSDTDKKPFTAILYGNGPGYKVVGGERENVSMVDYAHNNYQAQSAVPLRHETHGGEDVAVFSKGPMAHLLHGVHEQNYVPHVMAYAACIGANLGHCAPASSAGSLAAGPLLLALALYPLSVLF
#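 Test system – human TNAP · Doses – 20 µM single point · Incubation – 30 min, room temperature · Signal – luminescent substrate turnover signal · Read-out basis – activation factor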
# TNAP inh no acc: blocks human TNAP activity with no phosphate acceptor present; inhibition, % at 20 µM; AID 1012; P05186; purified TNAP, CDP-star luminescence, 30 min; 0.26% of 200,000 active;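 active = tissue-nonspecific alkaline phosphatase inhibition above about 50% at 20 µM in the single-dose screen, limit read from the data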;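 note: 0% = DMSO negative control and 100% = EDTA positive control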
# TNAP inh hi DEA: blocks human TNAP under high phosphate acceptor concentration | purified TNAP, CDP-star luminescence, 1 M DEA | 0.03% of 200,000 active | inhibition, % at 20 µM | P05186;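 active = over 50% inhibition of tissue-nonspecific alkaline phosphatase at 20 µM in the single-dose screen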;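 note: plate controls were DMSO wells for no effect and EDTA-quenched wells as full inhibition for full effect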
# HCT116 bCat-KO: beta-catenin-lacking colon tumor cell growth suppression | AID 818 | 1.5% of 140,000 active | viability, % at 10 µM | HCT116 beta-catenin knockout viability, CellTiter-Glo, 60 h; active compounds read low;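 active = viability at or under a set limit, the compound median less 4 SD, cut at about 6% in these data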;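 note: 0% = Hyamine 1622 control at 20 µM and 100% = untreated cell control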
# PTEN del growth: growth suppressors of cells with PTEN tumor suppressor deletion | HCT116 PTEN-null viability, CellTiter-Glo, 60 h; active compounds read low | viability, % at 10 µM | 1.2% of 140,000 active | AID 827;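 active = viability at or below a set limit, 4 SD under the median of all tested compounds, cut at about 3.7% in these data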;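 note: PTEN knockout HCT116 line with beta catenin targeted HCT116 as companion control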
# Numbers without * were called inactive; / = no result shown. The list is not random: actives were taken first. Their share in the collection is about 9.6%.
SMILES,L major viab,TNAP act hiacc,TNAP inh no acc,TNAP inh hi DEA,HCT116 bCat-KO,PTEN del growth
O=C(CSc1nnc(-c2ccncc2)n1Cc1ccco1)Nc1nccs1,-3,1,-6,-2,75,94
Cc1ccc(S(=O)(=O)N2CCN(S(=O)(=O)c3ccccc3)C2c2ccc(N(C)C)cc2)cc1 (stereo unspecified),89*,1,-4,-4,90,99
CCS(=O)(=O)N1Cc2ccccc2CC1C(=O)Nc1ncc(C)s1 (stereo unspecified),-1,1.1,-2,-8,/,/
Cc1ccccc1NC(=S)N/N=C1\CC(C)(C)Oc2ccc(O)cc21,84*,0.9,4,6,/,/
Nc1ccc2oc(-c3ccc4nc[nH]c4c3)nc2c1,2,1,-40,4,68,64
O=C(CSc1nnc(-c2n[nH]c3ccccc23)n1-c1ccccc1)Nc1ccccc1Cl,60*,1.1,-11,-7,81,66
Cc1cccc(NC(=S)N2CCC(N(C)CC3CCCO3)CC2)c1C (stereo unspecified),82*,1,-10,-4,91,86
CC(=O)Nc1ccc(C(=O)n2cnc3cc(C)c(C)cc32)cc1,-4,1,-4,-4,92,89
O=C(/C=C/c1ccccc1)NC(NC(=S)Nc1cccc(O)c1)C(Cl)(Cl)Cl (stereo unspecified),93*,1,-12,-1,28,30
C#CCNC(=O)C1=C[C@@H](c2ccc(Br)cc2)C[C@@H](OCCCCO)O1,4,1.1,-7,-8,/,/
O=[N+]([O-])c1cccc(/C=N/Nc2nc(NCc3ccccc3)nc(N3CCOCC3)n2)c1O,99*,0.9,-8,13,/,/
CCOC(=O)c1c(NC(=O)COC(=O)c2ccccn2)sc2c1CCC2,47,1,8,-5,73,76
O=C(O)C1=C(C(=O)Nc2cccc(C(F)(F)F)c2)CCCC1,1,1,-8,-3,/,/
Clc1ccc(OCCCN2CCCC2)cc1Cl,91*,1.1,-13,-9,73,57
CCc1ccccc1NC(=S)N(CCCN1CCOCC1)Cc1ccccn1,-2,1,-7,3,90,99
CCOC(=O)C1(CC2CCCCO2)CCN(C(=O)Nc2ccccc2CC)CC1 (stereo unspecified),10,1,-7,-5,/,/
COc1ccc(N(CC2CO2)S(=O)(=O)c2ccccc2)cc1 (stereo unspecified),-2,1.1,-9,-8,/,/
Cc1ccc(-c2ccc(SCC(=O)c3ccccc3)nn2)cc1,-2,1,-18,-1,80,80
Cc1cccc(-n2c(-c3cccc([N+](=O)[O-])c3)nc3nc4ccccc4nc32)c1,-5,1,0,-3,84,85
CN(C1CCCC1)C1CCN(C(=O)CNC(=O)/C=C/c2ccc(F)cc2)CC1,4,1,-12,-4,97,100
COc1ccc(OC)c(-c2cc(C3CCN(c4cc(Cl)nc(N)n4)CC3)[nH]n2)c1,100*,1,-3,-2,1.7*,2.5*
COc1ccc(NC(=O)CC(c2ccc(F)cc2)c2ccc(OC(C)C)cc2)cc1 (stereo unspecified),2,1.1,-8,-10,79,91
Cc1ccccc1NC(=O)CCC(=O)OCC(=O)c1cccc([N+](=O)[O-])c1,-10,1.1,-6,-5,/,/
CCOC(=O)C1=C(C)NC(C)=C(C(=O)OCC)C1C(=O)OCC(=O)N1CCc2ccccc21,97*,1.1,-14,-5,85,79
Cc1[nH]c2ccccc2c1CN1CCC(CO)(Cc2ccccc2)CC1,4,1.1,-6,-6,/,/
SMILES,L major viab,TNAP act hiacc,TNAP inh no acc,TNAP inh hi DEA,HCT116 bCat-KO,PTEN del growth
Cc1ccccc1OCC(O)CN1CCC(C)CC1 (stereo unspecified),72*,1,0,-2,/,/
CCOC(=O)N1CCN(CCC(=O)Nc2cccc(Br)c2)CC1,89*,1.1,-2,-7,112,101
O=C(NC(c1ccc(Cl)cc1)c1cc(Cl)c2cccnc2c1O)c1cccnc1 (stereo unspecified),99*,1,-26,-4,9,13
CCOC(=O)N1CCN(C(=O)CSc2ccc3nnc(CCNC(=O)c4ccccc4)n3n2)CC1,4,1.1,-10,-6,/,/
Cc1nc([N+](=O)[O-])c(Br)n1CC(=O)c1ccc2ccccc2c1,100*,1,-15,-2,24,26
CCOc1ccccc1C(=O)Nc1ccc2nc(N3CCN(c4ncccn4)CC3)cc(C)c2c1,21,/,/,/,/,/
COc1ccc(NC(=O)CN(c2ccccc2)S(=O)(=O)N(C)C)cc1Cl,9,0.9,-2,7,/,/
CCC1CSC(Nc2ccc(C(=O)/C=C/c3ccc(Br)cc3)cc2)=N1 (stereo unspecified),98*,1.1,-8,-6,5.4*,2.8*
CN1c2ccccc2C(C)(C)[C@]12C=Cc1cc(O)ccc1O2,99*,0.9,44,8,30,31
CCc1n[nH]c(=S)n1/N=C/c1cc(OC)cc([N+](=O)[O-])c1O,44,0.7,37,30,/,/
Clc1ccc(-n2ncc3c(NCCN4CCOCC4)ncnc32)cc1,86*,1,-5,-1,94,91
N#CC1=C(N)C(C#N)(C#N)[C@H](c2ccoc2)[C@H]2CN(Cc3ccccc3)CC=C12,56*,0.9,-12,5,89,85
Cc1cccc(Cc2nnc(CCC(=O)N(C)C3CCOC3)o2)c1 (stereo unspecified),-3,1,-5,-3,/,/
CCN1CCN(Cc2ccc(OCc3ccccc3)cc2)CC1,92*,1.1,-13,-7,1.0*,1.2*
CC(=O)Nc1ccc(C(=O)CSc2cc(C)c3cccc(C)c3n2)cc1,51*,1,-3,-2,99,96
CC/C(Cc1ccccc1)=N\NC(=O)c1cc([N+](=O)[O-])cc([N+](=O)[O-])c1,59*,1.1,-6,-7,/,/
COc1ccc(NC(=O)c2ccc(Cl)c(NC(=O)c3ccncc3)c2)cc1,76*,1,-3,-3,/,/
CCCc1cc(=O)n2c([nH]c3ccccc32)c1C#N,25,1,-5,-3,80,80
CCOc1ncccc1C(=O)NCCN1C(=O)S/C(=C/c2cccs2)C1=O,6,1,-10,3,89,97
